The text below walks through data of ChEMBL document CHEMBL1275368, “Synthesis and evaluation of pyrazolone compounds as SARS-coronavirus 3C-like protease inhibitors” (Bioorg Med Chem, 2010).

The target in data set [1] is Genome polyprotein (Coxsackievirus B3 (strain Nancy)) (UniProt P03313). The data set is described as follows: Inhibition of coxsackievirus B3 3C protease at 50 uM by fluorescence plate reader analysis.
For data set [2], the target named is Replicase polyprotein 1ab (Severe acute respiratory syndrome-related coronavirus) (UniProt P0C6X7). The data set is described as follows: Inhibition of SARS coronavirus 3C-like protease at 50 uM by fluorescence plate reader analysis. In a few lines: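 Stored recombinant SARS-CoV 3CLpro at –70 °C in Tris/NaCl/EDTA/β-ME/DTT buffer. Screened compounds at 50 μM; those inhibiting >50% went on to the follow-up run.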

Another data set relates to HEK293. Nature of the data set: Cytotoxicity against HEK293 cells at 200 uM after 24 hrs by MTT assay. The data set is classed as cell-based. The settings on record: human, hek293, 24 h. In a few lines:
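HEK293 cells seeded at 2×10^5/ml in MEM with 10% FBS at 37 °C and 5% CO2. At 70% confluence, cells were exposed to compound for 24 h. MTT was then added for 4 h at 37 °C. Formazan was dissolved in DMSO after medium removal, and OD at 540 nm was read as cell viability.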
A general note: Tetrazolium dyes change colour on reduction, which living cells bring about.

Data set [3] has as its target Replicase polyprotein 1ab (Severe acute respiratory syndrome-related coronavirus, UniProt P0C6X7). Nature of the data set: Inhibition of SARS coronavirus 3C-like protease by fluorescence plate reader analysis.
A further data set deals with Genome polyprotein (Coxsackievirus B3 (strain Nancy), UniProt P03313). Nature of the data set: Inhibition of coxsackievirus B3 3C protease by fluorescence plate reader analysis.
Chain of Genome polyprotein (P03313 1541-1723 limits assumed): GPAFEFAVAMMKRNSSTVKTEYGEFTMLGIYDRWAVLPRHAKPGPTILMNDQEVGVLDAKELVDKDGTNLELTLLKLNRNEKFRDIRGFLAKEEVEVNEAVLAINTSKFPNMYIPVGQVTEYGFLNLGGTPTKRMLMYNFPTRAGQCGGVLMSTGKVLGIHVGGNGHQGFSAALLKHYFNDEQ

Activity calls are given as the source filed them. The calls are words filed in the database; no cut-off is given here.

Chain of Genome polyprotein (Coxsackievirus B3 (strain Nancy)) (P03313 whole entry): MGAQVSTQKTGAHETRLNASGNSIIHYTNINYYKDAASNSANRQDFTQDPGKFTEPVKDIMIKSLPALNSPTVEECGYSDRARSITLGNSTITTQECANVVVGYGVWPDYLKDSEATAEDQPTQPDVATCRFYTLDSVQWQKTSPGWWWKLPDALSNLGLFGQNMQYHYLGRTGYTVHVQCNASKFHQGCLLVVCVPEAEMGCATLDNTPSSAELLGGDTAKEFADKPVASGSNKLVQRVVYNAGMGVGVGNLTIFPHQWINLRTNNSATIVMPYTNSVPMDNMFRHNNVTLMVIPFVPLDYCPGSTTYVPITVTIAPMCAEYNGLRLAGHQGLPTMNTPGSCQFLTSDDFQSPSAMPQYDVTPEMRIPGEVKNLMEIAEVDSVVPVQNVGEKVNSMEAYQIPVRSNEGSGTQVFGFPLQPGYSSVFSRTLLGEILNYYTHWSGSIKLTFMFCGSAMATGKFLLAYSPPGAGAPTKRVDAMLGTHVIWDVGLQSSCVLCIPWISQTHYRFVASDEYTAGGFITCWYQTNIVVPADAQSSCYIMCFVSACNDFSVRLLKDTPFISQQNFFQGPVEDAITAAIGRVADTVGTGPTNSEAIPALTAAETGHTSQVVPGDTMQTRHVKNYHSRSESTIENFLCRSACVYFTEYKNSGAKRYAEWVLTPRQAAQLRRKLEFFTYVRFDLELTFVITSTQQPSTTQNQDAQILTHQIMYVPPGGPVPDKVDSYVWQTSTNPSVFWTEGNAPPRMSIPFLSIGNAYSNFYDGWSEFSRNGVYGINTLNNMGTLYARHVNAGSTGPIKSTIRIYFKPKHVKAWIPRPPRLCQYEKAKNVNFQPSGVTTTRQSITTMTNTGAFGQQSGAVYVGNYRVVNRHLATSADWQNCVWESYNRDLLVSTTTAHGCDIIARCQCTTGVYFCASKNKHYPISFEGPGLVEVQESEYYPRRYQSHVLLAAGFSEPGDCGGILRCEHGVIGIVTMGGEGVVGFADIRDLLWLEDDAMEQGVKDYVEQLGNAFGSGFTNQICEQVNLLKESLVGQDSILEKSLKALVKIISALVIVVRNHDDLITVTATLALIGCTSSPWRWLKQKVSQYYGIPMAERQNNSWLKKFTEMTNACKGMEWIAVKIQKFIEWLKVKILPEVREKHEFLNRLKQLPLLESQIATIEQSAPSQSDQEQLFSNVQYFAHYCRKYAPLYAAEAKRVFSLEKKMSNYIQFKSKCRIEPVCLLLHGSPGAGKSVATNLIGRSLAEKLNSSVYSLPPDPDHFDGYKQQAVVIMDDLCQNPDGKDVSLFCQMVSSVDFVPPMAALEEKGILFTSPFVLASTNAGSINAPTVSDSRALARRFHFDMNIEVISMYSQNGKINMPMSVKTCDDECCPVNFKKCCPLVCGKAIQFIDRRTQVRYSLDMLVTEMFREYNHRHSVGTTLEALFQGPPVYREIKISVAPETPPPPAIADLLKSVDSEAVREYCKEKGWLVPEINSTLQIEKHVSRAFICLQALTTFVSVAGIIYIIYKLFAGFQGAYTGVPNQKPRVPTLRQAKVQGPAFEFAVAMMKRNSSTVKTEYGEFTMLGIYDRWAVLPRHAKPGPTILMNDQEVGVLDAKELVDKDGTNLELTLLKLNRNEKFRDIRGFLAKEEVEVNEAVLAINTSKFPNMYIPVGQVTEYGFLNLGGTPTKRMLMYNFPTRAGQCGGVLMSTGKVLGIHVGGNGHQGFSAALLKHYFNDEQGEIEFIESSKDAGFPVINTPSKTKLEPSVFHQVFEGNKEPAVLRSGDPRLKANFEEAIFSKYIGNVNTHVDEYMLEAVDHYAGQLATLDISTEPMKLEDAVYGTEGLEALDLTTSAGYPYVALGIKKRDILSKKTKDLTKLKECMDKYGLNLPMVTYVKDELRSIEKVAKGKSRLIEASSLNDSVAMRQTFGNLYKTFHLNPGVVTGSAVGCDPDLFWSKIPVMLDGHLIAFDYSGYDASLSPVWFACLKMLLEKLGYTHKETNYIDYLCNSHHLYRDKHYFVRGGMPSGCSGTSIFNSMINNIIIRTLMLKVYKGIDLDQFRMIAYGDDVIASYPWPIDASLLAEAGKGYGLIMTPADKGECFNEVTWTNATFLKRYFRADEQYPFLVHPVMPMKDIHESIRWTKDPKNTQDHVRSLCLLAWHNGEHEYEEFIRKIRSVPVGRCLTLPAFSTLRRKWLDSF

With `O=C1/C(=C\c2ccccc2)C(c2ccccc2)=NN1c1ccccc1`, the inhibition entry in data set [1] and in data set [2] was “inactive” in each case. Further, the Activity entry with HEK293 is recorded as “Non-toxic”.
For the compound `CC(C)(C)c1ccc(N2N=C(c3ccccc3)/C(=C/c3ccc(C(=O)O)cc3)C2=O)cc1`, the inhibition entry in data set [1] and in data set [2] was “inactive” throughout. Besides, the Activity entry in the data set with HEK293 is recorded as “Non-toxic”.
In the case of `CC(C)c1ccc(N2N=C(c3ccccc3)/C(=C/c3ccc(C(=O)O)cc3)C2=O)cc1`, the inhibition result in data set [1] and in data set [2] was “inactive” throughout. The Activity result in the data set with HEK293 is reported as “Non-toxic”.
Regarding `COc1ccc(/C=C2\C(=O)N(c3ccc(Cl)cc3)N=C2c2ccccc2)cc1`, the inhibition result in data set [1] and in data set [2] was “inactive” each time. Further, in the data set with HEK293, the Activity result was “Non-toxic”.
As to `CN(C)c1ccc(/C=C2\C(=O)N(c3ccccc3)N=C2c2ccccc2)cc1`, the inhibition entry in data set [1] and in data set [2] was “inactive” throughout. In addition, the Activity result in the data set with HEK293 is “Non-toxic”.
The IC50 is the concentration needed to halve the response being measured. A low value points to inhibition by little substance. As for `N#Cc1ccc(N2N=C(c3ccccc3)/C(=C/c3ccc(C(=O)O)cc3)C2=O)cc1`, the 50% inhibitory concentration (IC50) turned out to be 5.5 µM in data set [3] and 20.8 µM against Genome polyprotein. Moreover, in the data set on HEK293, the Activity entry is given as “Non-toxic”.
For `O=C(O)c1ccc(/C=C2\C(=O)N(c3ccc(Cl)cc3)N=C2c2ccccc2)cc1`, in that order: 13.9 µM, 25 µM and “Non-toxic”.
Regarding `O=C1/C(=C\c2ccc(O)cc2)C(c2ccccc2)=NN1c1ccc(Cl)cc1`, the inhibition result in data set [1] and in data set [2] was “inactive” each time. Besides, in the data set on HEK293, the Activity result is “Non-toxic”.
On to `COc1ccc(N2N=C(c3ccccc3)/C(=C/c3ccc(C(=O)O)cc3)C2=O)cc1`, for which the IC50 in data set [3] came out at 12 µM; on Genome polyprotein, 16.6 µM. In addition, the Activity result with HEK293 is listed as “Non-toxic”.
Turning to `CC(=O)Nc1ccc(/C=C2\C(=O)N(c3ccccc3)N=C2c2ccccc2)cc1`, the inhibition entry in data set [1] and in data set [2] was “inactive” throughout. For the same compound, the Activity result with HEK293 is on record as “Non-toxic”.
`O=C(O)c1ccc(/C=C2\C(=O)N(c3cccc(Cl)c3)N=C2c2ccccc2)cc1`: the IC50 in data set [3] amounted to 10.8 µM; against Genome polyprotein it was 17.3 µM. Besides, the Activity entry in the data set with HEK293 is given as “Non-toxic”.
For `O=C(O)c1ccc(/C=C2\C(=O)N(c3ccc(Cl)c(Cl)c3)N=C2c2ccccc2)cc1`, the 50% inhibitory concentration (IC50) in data set [3] was 24.3 µM; on Genome polyprotein, 126 µM. The Activity result with HEK293 is given as “Non-toxic”.
Take `COc1cccc(/C=C2\C(=O)N(c3ccccc3)N=C2c2ccccc2)c1`: the inhibition result in data set [1] and in data set [2] was “inactive” in each case. In the data set on HEK293, the Activity entry is “Non-toxic”.
On to `O=C(O)c1ccc(/C=C2\C(=O)N(c3ccc(OC(F)(F)F)cc3)N=C2c2ccccc2)cc1`, for which the IC50 was 42 µM in data set [3] and 98.8 µM on Genome polyprotein. In addition, in the data set on HEK293, the Activity entry was “Non-toxic”.
For the compound `O=C(O)c1ccc(/C=C2\C(=O)N(c3ccc(F)cc3)N=C2c2ccccc2)cc1`, the IC50 came out at 6.8 µM in data set [3] and 22.4 µM against Genome polyprotein. In addition, in the data set with HEK293, the Activity entry is “Non-toxic”.
For `O=C(O)c1ccc(/C=C2\C(=O)N(c3ccccc3)N=C2c2ccccc2)cc1`, in that order: 18 µM, 51.1 µM and “Non-toxic”.
For the compound `CC(=O)Nc1ccc(/C=C2\C(=O)N(c3ccc(Cl)cc3)N=C2c2ccccc2)cc1`, the inhibition entry in data set [1] and in data set [2] was “inactive” each time. For the same compound, the Activity entry in the data set on HEK293 is listed as “Non-toxic”.
Turning to `O=C1/C(=C\c2ccc(Cl)cc2)C(c2ccccc2)=NN1c1ccc(Cl)cc1`, the inhibition result in data set [1] and in data set [2] was “inactive” throughout. Moreover, in the data set on HEK293, the Activity entry is given as “Non-toxic”.
In the case of `O=C1/C(=C\c2ccccc2)C(c2ccccc2)=NN1c1ccc(Cl)cc1`, the inhibition entry in data set [1] and in data set [2] was “inactive” each time. In addition, the Activity entry in the data set with HEK293 was “Non-toxic”.
As for `O=C(O)c1ccc(/C=C2\C(=O)N(c3cccc([N+](=O)[O-])c3)N=C2c2ccccc2)cc1`, the concentration for half-maximal inhibition (IC50) is 8.4 µM in data set [3] and 9.6 µM on Genome polyprotein. Further, the Activity result with HEK293 is “Non-toxic”.
With `O=C1/C(=C\c2cccc([N+](=O)[O-])c2)C(c2ccccc2)=NN1c1ccccc1`, the inhibition result in data set [1] and in data set [2] was “inactive” throughout. For the same compound, the Activity entry in the data set on HEK293 was “Non-toxic”.
